Compound activity deposited in PubChem by several laboratories.
This excerpt belongs to a sample that is enriched for hits.
UPR CHOP act – activators of apoptotic arm of unfolded protein response (CHOP) | CHO-CHOP luciferase reporter, UPR activation, luminescence; percent of tunicamycin response over DMSO baseline | activation, % at 10 µM | 330,000 compounds, 0.34% hits | AID 449763;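 active means at 10 µM dose, activation of 40% or more, normalized to positive control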
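Evaluation: % reporter activation, DMSO baseline versus tunicamycin full activation; System: CHO-CHOP luciferase reporter cell line; Input: 500 cells/well; Incubation: 6 h compound treatment, 37 °C; Measured by: Steady-Glo luciferase luminescence; Dosing: one dose, 10 µM in 0.5% DMSO; Buffer or medium: F12 medium, 10% FBS; Benchmarks: positive tunicamycin 10 µg/mL, negative DMSO alone.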
PvdQ inh – blocks Pseudomonas aeruginosa PvdQ acylase activity | purified PvdQ acylase, fluorescence plate reader | inhibition, % at 10 µM | 340,000 compounds, 0.063% hits; in the data active means inhibition above about 30%, passing the limit was not always enough
CHOP inh – blocks CHOP induction under ER stress; inhibition, % at 10 µM; 220,000 compounds, 3.8% hits; CHO-K1 CHOP-promoter luciferase, tunicamycin-induced, 15-18 h;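 active means compounds that reduced the stress-induced luciferase reporter signal by more than about 70% of percent inhibition, limit read from the data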
XBP1 UPR activ – adaptive UPR (XBP1) activation | CHO-XBP1 luciferase reporter, IRE1-XBP1 UPR activation, luminescence; percent of tunicamycin response, DMSO as zero | activation, % at 20 µM | 330,000 compounds, 0.33% hits;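 active means versus positive control, 20 µM dose yields 30% or more activation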
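Material: CHO-XBP1 cells stably carrying IRE1-XBP1-driven luciferase reporter / Amount: 1000 cells per well / Compound: 20 µM, 1% DMSO / Times: 6 h treatment, 37 °C / Detection: luciferase luminescence / Measure: % activation of reporter signal versus tunicamycin and DMSO controls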
UPR XBP1 confirm – confirmation of adaptive unfolded protein response (XBP1) activators; shares compounds with XBP1 UPR activ; CHO-XBP1 IRE1-XBP1 luciferase reporter, luminescence; activation, % at 20 µM; 1,000 compounds, 63% hits;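 active means reporter signal at least 30% of the positive control's activation in two or more of four replicate wells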
Hits are given with their value.

Results for CCN1/C(=C/c2ccc3ccccc3[n+]2CC)C=Cc2ccccc21 ?
UPR CHOP act: inactive; PvdQ inh: inactive; XBP1 UPR activ: inactive

How did COc1ccccc1CNCC(O)Cn1c2ccccc2c2ccccc21 (centres undefined) do in these assays?
UPR CHOP act: inactive; PvdQ inh: inactive; CHOP inh: inactive; XBP1 UPR activ: 30; UPR XBP1 confirm: inactive

Results for O=[N+]([O-])c1cc(Cl)ccc1Sc1cccc2cccnc12 ?
UPR CHOP act: inactive; PvdQ inh: inactive; CHOP inh: inactive; XBP1 UPR activ: inactive

What do the screens show for `Cc1ccc(-n2nc3c(N4CCC(C(=O)NCCc5cccs5)CC4)nnc(C)c3c2C)cc1`?
UPR CHOP act: inactive; PvdQ inh: inactive; XBP1 UPR activ: 31; UPR XBP1 confirm: 45

Results for CCCC(=O)OC(C(=O)Nc1cc(C(F)(F)F)ccc1Cl)c1ccccc1 (centres undefined) ?
UPR CHOP act: inactive; PvdQ inh: inactive; CHOP inh: inactive; XBP1 UPR activ: inactive

What do the screens show for `Cc1cccc(-c2noc(CCC(=O)NCc3ccccc3)n2)c1`?
UPR CHOP act: inactive; PvdQ inh: inactive; CHOP inh: inactive; XBP1 UPR activ: inactive

How did O=C1c2cccc3cc(Br)cc(c23)C(=O)N1Nc1ccc(Br)cc1 do in these assays?
UPR CHOP act: inactive; PvdQ inh: inactive; CHOP inh: inactive; XBP1 UPR activ: 40; UPR XBP1 confirm: 33

What do the screens show for `CCc1ccc(N2Cc3ccccc3C2)cc1`?
UPR CHOP act: inactive; PvdQ inh: inactive; CHOP inh: inactive; XBP1 UPR activ: inactive

Results for Cc1ccc(OC(=O)c2ccccc2)cc1C ?
PvdQ inh: inactive

What do the screens show for `O=C(c1ccc(Br)cc1)c1cc([N+](=O)[O-])ccc1N1CCCCC1`?
UPR CHOP act: inactive; PvdQ inh: inactive; CHOP inh: inactive; XBP1 UPR activ: 32; UPR XBP1 confirm: inactive

Results for Cc1ccc(C(=O)N/C(=C\c2cccs2)C(=O)NCCCN2CCOCC2)cc1 ?
UPR CHOP act: inactive; PvdQ inh: inactive; XBP1 UPR activ: inactive

How did COc1nc(-c2ccccc2)ccc1-c1noc(-c2ccco2)n1 do in these assays?
UPR CHOP act: inactive; PvdQ inh: inactive; CHOP inh: inactive; XBP1 UPR activ: inactive

What do the screens show for `Cn1ncc(N=Cc2c(O)ccc3ccccc23)c1C(=O)Nc1cccc(Cl)c1`?
UPR CHOP act: inactive; PvdQ inh: inactive; CHOP inh: 76; XBP1 UPR activ: 99; UPR XBP1 confirm: 80

How did Cc1ccc(N2CC(C(=O)OCC(=O)c3c(N)n(CC(C)C)c(=O)n(C)c3=O)CC2=O)cc1 (centres undefined) do in these assays?
UPR CHOP act: inactive; PvdQ inh: inactive; XBP1 UPR activ: inactive

Results for CC1(C)Cc2c(c(N3CCOCC3)nc3sc4c(NCc5ccccc5)nnnc4c23)CS1 ?
UPR CHOP act: inactive; PvdQ inh: inactive; CHOP inh: inactive; XBP1 UPR activ: 137; UPR XBP1 confirm: inactive

How did O=C(Nc1ccccc1N1CCOCC1)c1cccc(F)c1 do in these assays?
UPR CHOP act: inactive; PvdQ inh: inactive; CHOP inh: inactive; XBP1 UPR activ: inactive

What do the screens show for `Cc1ccc2c(c1)C(c1ccccc1)N(C(=O)CC(C)C)CC(=O)N2` (centres undefined)?
UPR CHOP act: inactive; PvdQ inh: inactive; XBP1 UPR activ: inactive

Results for CC1=CC(C)[C@H](/C=N/n2c(=O)[nH]c3c([nH]c4ccc(C)cc43)c2=O)C(C)C1 (some centres undefined) ?
UPR CHOP act: inactive; PvdQ inh: inactive; CHOP inh: inactive; XBP1 UPR activ: 87; UPR XBP1 confirm: 99

Results for CCCN1C(=O)/C(=C/c2ccc(N3CCOCC3)cc2)NC1=S ?
UPR CHOP act: inactive; PvdQ inh: inactive; CHOP inh: inactive; XBP1 UPR activ: inactive

Results for CC(C)(C)C1CCc2sc(-c3nnc(CCl)o3)cc2C1 (centres undefined) ?
UPR CHOP act: inactive; PvdQ inh: inactive; CHOP inh: inactive; XBP1 UPR activ: 44; UPR XBP1 confirm: inactive

What do the screens show for `COc1ccc(/C=N/NC(=S)Nc2cc(C(F)(F)F)ccc2Cl)cc1`?
UPR CHOP act: inactive; CHOP inh: inactive; XBP1 UPR activ: inactive

How did COc1ccc(Cl)cc1N=Cc1c(O)c2ccccc2oc1=O do in these assays?
UPR CHOP act: inactive; PvdQ inh: inactive; XBP1 UPR activ: 42; UPR XBP1 confirm: inactive

How did COc1ccc(Br)cc1-c1nc2c(c(=O)[nH]c(=O)n2Cc2ccccc2)n1C do in these assays?
UPR CHOP act: inactive; PvdQ inh: inactive; XBP1 UPR activ: 50; UPR XBP1 confirm: 65

How did COc1cc(OC)cc(C(=O)Nc2ccccc2-c2nnn(CC(=O)Nc3cc(C)on3)n2)c1 do in these assays?
UPR CHOP act: inactive; PvdQ inh: inactive; XBP1 UPR activ: 327; UPR XBP1 confirm: inactive

What do the screens show for `O=C(N/N=C/c1cccc(F)c1)c1cc(-c2ccco2)nc2ccccc12`?
UPR CHOP act: inactive; PvdQ inh: inactive; CHOP inh: inactive; XBP1 UPR activ: inactive

What do the screens show for `COc1ccc(-n2ncc3c(N4CCN(c5cccc(C)c5C)CC4)ncnc32)cc1`?
UPR CHOP act: inactive; PvdQ inh: inactive; XBP1 UPR activ: inactive

How did Cc1ccc(Cn2c(=N)n(CC(=O)c3ccc([N+](=O)[O-])cc3)c3ccccc32)cc1 do in these assays?
UPR CHOP act: inactive; PvdQ inh: inactive; CHOP inh: inactive; XBP1 UPR activ: 67; UPR XBP1 confirm: inactive

What do the screens show for `COc1cc(/C=N/Nc2nc(Nc3ccc(C)cc3)nc(-n3nc(C)cc3C)n2)cc(OC)c1OC`?
UPR CHOP act: inactive; PvdQ inh: inactive; CHOP inh: inactive; XBP1 UPR activ: 50; UPR XBP1 confirm: 69

What do the screens show for `CC(=O)Nc1ccc(N/C=C/C(=O)C(C)(C)C)cc1`?
UPR CHOP act: inactive; PvdQ inh: inactive; CHOP inh: inactive; XBP1 UPR activ: inactive

How did CN(C)S(=O)(=O)c1ccc(N2CCCC2)c(C(=O)Nc2nc3ccc(F)cc3s2)c1 do in these assays?
UPR CHOP act: inactive; PvdQ inh: inactive; CHOP inh: inactive; XBP1 UPR activ: inactive

Results for COc1ccc2[nH]c3nc(SCc4nnc(-c5ccc(C)cc5)o4)nnc3c2c1 ?
UPR CHOP act: inactive; PvdQ inh: inactive; CHOP inh: inactive; XBP1 UPR activ: 71; UPR XBP1 confirm: 190

How did C[C@@H]1CC[C@H]2C(=O)N3[C@@H](CC[C@@H](C)[C@@H]3c3ccc(Br)cc3)C(=O)N2[C@H]1c1ccc(Br)cc1 do in these assays?
UPR CHOP act: inactive; PvdQ inh: inactive; CHOP inh: inactive; XBP1 UPR activ: inactive

How did CCOC(=O)C1=C(C)N=C2c3ccccc3C(=O)C2C1c1ccc(C)cc1 (centres undefined) do in these assays?
UPR CHOP act: inactive; PvdQ inh: inactive; CHOP inh: 74; XBP1 UPR activ: 32; UPR XBP1 confirm: 28
